# Measured values collected from several papers.
# Protocols differ between the studies behind these lines.
# Target: Mitogen-activated protein kinase 1 (MAPK1, Homo sapiens, UniProt P28482)
SMILES,test,setting,measurement,result
O=C(Nc1cnn(-c2csc(C(=O)NC3COC3)c2)c1)Nc1ccccc1Cl,"enzyme activity, inhibitor",5 µM,remaining activity,110%
Cc1cc(-n2nc(Cc3cc(F)cc(C(F)(F)F)c3)nc2C)ccc1C(N)=O,"cell-free assay, competition with immobilised ligand",1 µM,remaining binding,100%
Cc1ccc(Nc2nccc(N(C)c3ccc4c(C)n(C)nc4c3)n2)cc1S(N)(=O)=O,"enzyme activity, inhibitor",10 µM,inhibition,-2%
COc1cc(/C=C/C(=O)CC(=O)/C=C/c2ccc(O)c(OC)c2)ccc1O,"enzyme activity, inhibitor",1 µM,activity vs control,75%
O=C(NCCCC1CCCCC1)c1ccc(CNC(=O)c2cnn(-c3ccccc3)c2C(F)(F)F)cc1,"cell-free assay, competition with immobilised ligand",0.1 µM,remaining binding,93%
Cc1ccc(C(=O)NCc2ccsc2)cc1C#Cc1cn(C(C)C)c2ncnc(N)c12,"enzyme activity, inhibitor",1 µM,activity vs control,98%
Cc1ccc(C(=O)Nc2ccc(CN3CCN(C)CC3)c(C(F)(F)F)c2)cc1C#Cc1cnc2cccnn12,"enzyme activity, inhibitor",23.5 nM,remaining activity,100%
CCCOc1ccc(OC)c(F)c1C(=O)c1ccc(C(=O)N[C@@H]2CNC[C@H]2NC(=O)c2ccc3[nH]ncc3c2)cc1,"enzyme activity, inhibitor",10 µM,remaining activity,86%
COc1ccc2c(c1)O[C@H](c1ccc(OC)c(OC)c1)C[C@@H]2NC(=O)C1(c2ccc3c(c2)OC(F)(F)O3)CC1,"cell-free assay, competition with immobilised ligand",1 µM,remaining binding,99%
COc1cc(Nc2cnc(C#N)c(O[C@H](C)CN(C)C)n2)ncc1-c1cnn(C)c1,"enzyme activity, inhibitor, radiometric",1 µM,remaining activity,101%
N#CCCc1ccc2c(c1)-c1[nH]c3ccc([N+](=O)[O-])cc3c1CC(=O)N2,cell-free assay,0.5 µM,remaining signal,119%
Cc1sc(C(=O)NC2COC2)cc1-n1cc(NC(=O)Nc2c(F)cccc2Cl)cn1,"enzyme activity, inhibitor",10 µM,remaining activity,90.8%
CC(C)(C)C(=O)c1sc(NC2CCCCC2)nc1N,"enzyme activity, inhibitor",10 µM,remaining activity,95%
FC(F)c1nc2ccccc2n1-c1nc(N2CCOCC2)nc(N2CCOCC2)n1,"enzyme activity, inhibitor",10 µM,remaining activity,105%
CC(=O)N1CCC(c2ccc(C(=O)NC3=NCCN3)cc2C(F)(F)F)CC1,"cell-free assay, competition with immobilised ligand",1 µM,remaining binding,100%
Nc1ncnc2occ(-c3ccc(NC(=O)Nc4cc(C(F)(F)F)ccc4F)cc3)c12,"cell-free assay, inhibitor",20 µM,remaining signal,100%
CCC(=O)N[C@H]1CC[C@@H](C(=O)N(C)c2ccc(-c3nc4ccccc4o3)cc2)C1,"cell-free assay, competition with immobilised ligand",1 µM,remaining binding,76%
CN(c1ncccc1CNc1nc(Nc2ccc3c(c2)CC(=O)N3)ncc1C(F)(F)F)S(C)(=O)=O,"enzyme activity, inhibitor",1 µM,inhibition,88.1%
Cc1cc(C)c(-n2ccn3nc(-c4cccnc4)cc23)cc1NC(=O)c1cc(C#N)cc(S(F)(F)(F)(F)F)c1,"cell-free assay, competition with immobilised ligand",0.1 µM,remaining binding,88.1%
COc1cc2c(cc1OC)-c1[nH]nc(Nc3cccc(F)c3)c1C2,cell-free assay,0.5 µM,remaining signal,85.1%
CNc1cccc2cc(C(=O)Nc3ccc(C(=O)O)cc3)c(=O)[nH]c12,"enzyme activity, inhibitor",10 µM,inhibition,1.3%
CNC(=O)c1cc(Oc2ccc(NC(=O)Nc3ccc(Cl)c(C(F)(F)F)c3)cc2)ccn1,cell-free assay,0.5 µM,remaining signal,101%
Nc1nc(Nc2ccccc2)sc1C(=O)c1c(F)cccc1F,"enzyme activity, inhibitor",10 µM,remaining activity,68%
CC(C)(C)c1nc2c(s1)c1nc(N)ncc1c1ccc(NS(=O)(=O)c3c(F)cccc3F)c(F)c12,"enzyme activity, inhibitor, radiometric",1 µM,remaining activity,99%
CCc1ccccc1C(=O)Nc1n[nH]c2c(C)c(F)c(C3C(C#N)=C(C)N(C)C(C)=C3C#N)cc12,"cell-free assay, competition with immobilised ligand",1 µM,remaining binding,86%
COc1cc(Nc2c(C#N)cnc3cc(OCCCN4CCN(C)CC4)c(OC)cc23)c(Cl)cc1Cl,cell-free assay,0.5 µM,remaining signal,93.7%
COc1cc2ncnc(Nc3ccc(Oc4ccccc4)cc3C)c2cc1OC,"enzyme activity, inhibitor",1 µM,inhibition,-2%
CCN(CC)CCNC(=O)c1c(C)[nH]c(/C=C2\C(=O)Nc3ccc(F)cc32)c1C,"enzyme activity, inhibitor",10 µM,inhibition,1%
O=C1Cc2c([nH]c3ccc(Br)cc23)-c2ccccc2N1,cell-free assay,0.5 µM,remaining signal,90.5%
CN(C)C1CCN(CC#Cc2nn(C3CCCC3)c3nc(NCc4ccccc4)ncc23)C1 (centres unmarked),"enzyme activity, inhibitor, FRET",10 µM,inhibition,2%
COc1cccc(-c2cc(=O)c3ccccc3o2)c1N,cell-free assay,0.5 µM,remaining signal,97.1%
Cc1c(NC(=O)c2cc(C(N)=O)nc3cc(F)ccc23)c(C(F)(F)F)nn1Cc1ccc(C#N)cc1,"cell-free assay, competition with immobilised ligand",1 µM,remaining binding,100%
